According to ChEMBL document CHEMBL4130429, “Hydroxytriazole derivatives as potent and selective aldo-keto reductase 1C3 (AKR1C3) inhibitors discovered by bioisosteric scaffold hopping approach” (Eur J Med Chem, 2017):
The source made the active and inactive calls. The rule behind the calls is not given here.

How the values were obtained:
CWR22R [1] = experiment: Synergistic antiproliferative activity against human 22Rv1 cells at 60 uM after 72 hrs in presence of 10 uM abiraterone by sulforhodamine B colorimetric proliferation assay; type: functional
Procedure, shortened: (§1)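 Co-treatment by SRB assay: 22RV1 cells in RPMI with 10% charcoal-stripped serum, given 60 µM inhibitor with or without 10 µM abiraterone or 20 µM enzalutamide for 72 h. Growth expressed as % T/C (mean OD treated/control ×100). Means of two experiments in triplicate.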

CWR22R [2] = experiment: Inhibition of AKR1C3-mediated testosterone production in human 22Rv1 cells after 1 hr in presence of androstenedione by ELISA; type: functional, cell-based
Procedure, shortened: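 22RV1 cells seeded at 30,000/well in RPMI with 10% charcoal-stripped serum, 24 h. Inhibitor added at four concentrations for 1 h, then 28 nM androstenedione, further 24 h. Supernatant testosterone measured by ELISA at 405 nm against a standard curve, corrected for androstenedione cross-reactivity. Means of two experiments in triplicate.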

CWR22R [3] = experiment: Inhibition of AKR1C3-mediated testosterone production in human 22Rv1 cells at 100 uM after 1 hr in presence of androstenedione by ELISA; type: functional; settings: 22Rv1, 1 h
Homo sapiens [4] = species on record: Homo sapiens; experiment: Selectivity index, ratio of IC50 for human COX2 to IC50 for AKR1C3 (unknown origin)
CWR22R [5] = experiment: Synergistic antiproliferative activity against human 22Rv1 cells at 60 uM after 72 hrs in presence of 20 uM enzalutamide by sulforhodamine B colorimetric proliferation assay; type: functional; procedure, shortened: as §1
[6] = Selectivity index, ratio of IC50 for ovine COX1 to IC50 for AKR1C3 (unknown origin)
[7] = target: T1, Prostaglandin G/H synthase 1 (Ovis aries) (UniProt P05979); experiment: Inhibition of ovine COX1 assessed as reduction in PGF2alpha production at 100 uM by ELISA
T1 sequence (whole entry): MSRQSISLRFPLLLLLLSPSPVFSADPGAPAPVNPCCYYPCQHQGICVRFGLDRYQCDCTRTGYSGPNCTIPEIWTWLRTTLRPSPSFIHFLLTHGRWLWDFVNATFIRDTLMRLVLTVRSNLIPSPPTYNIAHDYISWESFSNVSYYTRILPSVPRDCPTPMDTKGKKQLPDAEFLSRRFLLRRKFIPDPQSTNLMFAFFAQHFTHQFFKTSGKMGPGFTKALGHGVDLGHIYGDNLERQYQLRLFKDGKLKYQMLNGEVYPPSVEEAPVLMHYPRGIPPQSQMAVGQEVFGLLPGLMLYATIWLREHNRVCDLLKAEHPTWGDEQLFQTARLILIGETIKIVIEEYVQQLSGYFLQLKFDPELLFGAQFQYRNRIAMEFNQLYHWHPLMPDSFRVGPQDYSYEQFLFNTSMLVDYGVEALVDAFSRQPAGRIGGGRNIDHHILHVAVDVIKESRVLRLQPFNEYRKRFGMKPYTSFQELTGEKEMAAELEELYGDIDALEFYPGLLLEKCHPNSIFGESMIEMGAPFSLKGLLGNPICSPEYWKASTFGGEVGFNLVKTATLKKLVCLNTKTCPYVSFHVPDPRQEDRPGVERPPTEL

[8] = target: Prostaglandin G/H synthase 2 (Homo sapiens) (UniProt P35354); experiment: Inhibition of human COX2 assessed as reduction in PGF2alpha production at 100 uM by ELISA
Prostaglandin G/H synthase 2 (Homo sapiens), sequence (P35354 whole entry, looked up): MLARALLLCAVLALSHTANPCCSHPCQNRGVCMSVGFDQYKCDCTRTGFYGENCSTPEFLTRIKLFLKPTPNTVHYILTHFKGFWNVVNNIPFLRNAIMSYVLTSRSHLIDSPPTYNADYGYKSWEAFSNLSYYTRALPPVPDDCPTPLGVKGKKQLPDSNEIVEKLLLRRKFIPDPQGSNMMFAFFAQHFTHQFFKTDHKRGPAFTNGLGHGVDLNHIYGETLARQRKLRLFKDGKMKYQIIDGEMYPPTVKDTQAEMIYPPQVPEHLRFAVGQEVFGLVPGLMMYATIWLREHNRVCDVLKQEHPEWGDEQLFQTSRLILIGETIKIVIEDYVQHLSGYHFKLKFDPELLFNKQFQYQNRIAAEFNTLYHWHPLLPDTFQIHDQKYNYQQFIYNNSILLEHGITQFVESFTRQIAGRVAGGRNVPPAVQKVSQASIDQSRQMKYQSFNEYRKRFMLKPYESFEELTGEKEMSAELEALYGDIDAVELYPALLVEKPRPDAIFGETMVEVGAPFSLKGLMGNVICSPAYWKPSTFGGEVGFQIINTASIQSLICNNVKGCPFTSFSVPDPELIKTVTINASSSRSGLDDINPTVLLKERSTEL

Homo sapiens [9] = species on record: Homo sapiens; experiment: Selectivity index, ratio of IC50 for AKR1C2 (unknown origin) to IC50 for AKR1C3 (unknown origin)
[10] = target: T2, Prostaglandin G/H synthase 1 (Ovis aries, UniProt P05979); experiment: Inhibition of ovine COX1 assessed as reduction in PGF2alpha production by ELISA
T2 sequence (P05979 whole entry): T1 sequence (whole entry)
Procedure, shortened: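 Commercial COX (ovine COX-1/human COX-2) inhibitor screening kit. PGH2 formed by COX is reduced by SnCl2 to PGF2α, which is quantified by ELISA absorbance. IC50 by linear regression. Mean ± SE of at least three experiments.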

CWR22R [11] = experiment: Antiproliferative activity against human 22Rv1 cells after 72 hrs by sulforhodamine B colorimetric proliferation assay; type: functional, cell-based; settings: 22Rv1, 72 h
Procedure, shortened: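 22RV1 castration-resistant prostate cells were seeded at 10,000 cells/well in RPMI with 10% charcoal-stripped serum and allowed to adhere for 24 h at 37 °C, 5% CO2. Inhibitor dilutions in ethanol were added in triplicate for 72 h, with ethanol-matched controls (max 1% v/v). Growth was read by SRB and given as %T/C (treated/control OD). Means of two experiments, each in triplicate.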

[12] = target: T3, Aldo-keto reductase family 1 member C3 (Homo sapiens, UniProt P42330); experiment: Inhibition of AKR1C3 (unknown origin) using S-tetralol as substrate in presence of NADP+ by fluorimtery
T3 sequence (P42330 whole entry): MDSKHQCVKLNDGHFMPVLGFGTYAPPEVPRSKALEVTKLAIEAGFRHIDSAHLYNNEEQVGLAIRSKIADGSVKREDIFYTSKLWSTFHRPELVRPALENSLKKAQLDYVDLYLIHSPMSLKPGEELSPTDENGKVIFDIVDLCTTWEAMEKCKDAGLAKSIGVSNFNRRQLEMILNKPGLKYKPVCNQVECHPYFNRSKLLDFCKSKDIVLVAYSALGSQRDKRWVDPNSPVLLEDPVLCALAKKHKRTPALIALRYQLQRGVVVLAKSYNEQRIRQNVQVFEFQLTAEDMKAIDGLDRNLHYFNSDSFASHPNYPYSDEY
Procedure, shortened: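 Purified recombinant enzyme (GST-tagged, glutathione-sepharose purified, thrombin-cleaved) with S-tetralol in 100 mM phosphate pH 7, 200 µM NADP+, 10% ethanol. […] NADPH formation followed fluorimetrically (ex 340/em 460 nm) at 37 °C. IC50 from initial velocities versus solvent controls; means of two experiments in triplicate.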

[13] = target: T4, Aldo-keto reductase family 1 member C2 (Homo sapiens, UniProt P52895); experiment: Inhibition of AKR1C2 (unknown origin) using S-tetralol as substrate by fluorimtery
T4 sequence (P52895 whole entry): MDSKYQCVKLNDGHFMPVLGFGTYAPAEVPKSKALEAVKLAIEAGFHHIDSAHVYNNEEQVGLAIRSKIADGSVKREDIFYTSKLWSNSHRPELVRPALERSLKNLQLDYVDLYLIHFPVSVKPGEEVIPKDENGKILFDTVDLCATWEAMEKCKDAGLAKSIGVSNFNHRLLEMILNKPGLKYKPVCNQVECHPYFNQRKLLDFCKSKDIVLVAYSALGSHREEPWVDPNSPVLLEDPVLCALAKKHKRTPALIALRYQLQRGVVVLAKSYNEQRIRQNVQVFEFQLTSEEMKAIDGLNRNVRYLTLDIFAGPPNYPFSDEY
Procedure, shortened: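 Purified recombinant enzyme (GST-tagged, glutathione-sepharose purified, thrombin-cleaved) with S-tetralol in 100 mM phosphate pH 7, 200 µM NADP+, 10% ethanol. IC50 from initial velocities versus solvent controls; means of two experiments in triplicate.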

CWR22R [14] = experiment: Antiproliferative activity against human 22Rv1 cells at 60 uM after 72 hrs by sulforhodamine B colorimetric proliferation assay; type: functional, cell-based
[15] = target: T3, Aldo-keto reductase family 1 member C3; experiment: Inhibition of recombinant human AKR1C3 expressed in Escherichia coli BL21 (DE) using [14C]androstenedione as substrate in presence of NADPH generating system
Procedure, shortened: (§2)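 E. coli expressing AKR1C3, unlysed, suspended in 100 mM phosphate pH 6.6 (~15 µg protein). Incubated with [14C]androstenedione (6×10^-4 µCi), Tween 80 0.1 mg/mL, 1 mM ATP, 1 mM MgCl2 and NADPH-generating system (1 mM NADP+, 3 mM glucose-6-phosphate, 3 U G6PDH) for 30 min at 30 °C with shaking. Conversion to testosterone quantified by radioactivity scanning of TLC.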

[16] = target: T5, Aldo-keto reductase family 1 member C3 (Homo sapiens) (UniProt P42330); experiment: Inhibition of recombinant human AKR1C3 expressed in Escherichia coli BL21 […] at 50 uM using [14C]androstenedione as substrate in presence of NADPH generating system; procedure, shortened: as §2
T5 sequence (whole entry): T3 sequence (P42330 whole entry)

CWR22R [17] = experiment: Antiproliferative activity against human 22Rv1 cells at 10 uM after 72 hrs by sulforhodamine B colorimetric proliferation assay; type: functional, cell-based
CWR22R [18] = experiment: Antiproliferative activity against human 22Rv1 cells at 20 uM after 72 hrs by sulforhodamine B colorimetric proliferation assay; type: functional, cell-based

## COc1ccc(Cn2nnc(O)c2C(=O)Nc2cccc(C(F)(F)F)c2)cc1
CWR22R [1]
  Activity: 45%
CWR22R [2]
  inhibition: Dose-dependent effect
CWR22R [3]
  inhibition at 100 µM: 50%
Homo sapiens [4]
  Ratio IC50: > 322
CWR22R [5]
  Activity: 50%
[6]
  Ratio IC50: > 322
[7]
  inhibition: 0%
[8]
  inhibition: 12%
Homo sapiens [9]
  Ratio IC50: 236
[10]
  IC50: > 100 µM
CWR22R [11]
  IC50: 81.4 µM
[12]
  IC50: 0.31 µM
[13]
  IC50: 73.2 µM
CWR22R [14]
  Activity: inactive
[15]
  IC50: 3.56 µM

## O=C(Nc1cccc(C(F)(F)F)c1)c1c(O)nnn1CC1CC1
Homo sapiens [4]
  Ratio IC50: > 63
[6]
  Ratio IC50: > 63
[7]
  inhibition: 17%
[8]
  inhibition: 9.6%
Homo sapiens [9]
  Ratio IC50: 44
[10]
  IC50: > 100 µM
[12]
  IC50: 1.6 µM
[13]
  IC50: 70.6 µM
[15]
  IC50: 13.2 µM

## O=C(Nc1cccc(C(F)(F)F)c1)c1nsnc1O
[16]
  inhibition: 47.2%
[15]
  IC50: ≥ 50 µM

## O=C(Nc1cccc(C(F)(F)F)c1)c1nonc1O
[16]
  inhibition: 35.4%
[15]
  IC50: > 50 µM

## Cn1nnc(O)c1C(=O)Nc1cccc(C(F)(F)F)c1
[15]
  IC50: 32.8 µM

## O=C(Nc1cccc(C(F)(F)F)c1)c1c(O)nnn1Cc1ccccc1
Homo sapiens [4]
  Ratio IC50: > 208
[6]
  Ratio IC50: > 208
[7]
  inhibition: 15%
[8]
  inhibition: 7.5%
Homo sapiens [9]
  Ratio IC50: 131
[10]
  IC50: > 100 µM
CWR22R [11]
  IC50: 67.1 µM
[12]
  IC50: 0.48 µM
[13]
  IC50: 62.9 µM
[15]
  IC50: 10.2 µM

## Cn1nc(O)c(C(=O)Nc2cccc(C(F)(F)F)c2)n1
[16]
  inhibition: 18.5%
[15]
  IC50: > 50 µM

## O=C(O)c1ccccc1Nc1cccc(C(F)(F)F)c1 [FLUFENAMIC ACID]
[10]
  IC50: 14 µM
CWR22R [11]
  IC50: 115 µM
[12]
  IC50: 0.44 µM
[15]
  IC50: 8.63 µM

## C[C@]12CC[C@H](O)CC1=CC[C@@H]1[C@@H]2CC[C@]2(C)C(c3cccnc3)=CC[C@@H]12
CWR22R [17]
  Activity: inactive

## O=C(Nc1cccc(C(F)(F)F)c1)c1nn(CC2CC2)nc1O
[16]
  inhibition: 5.35%
[15]
  IC50: > 50 µM

## CNC(=O)c1ccc(N2C(=S)N(c3ccc(C#N)c(C(F)(F)F)c3)C(=O)C2(C)C)cc1F
CWR22R [18]
  Activity: inactive
